The source made the active and inactive calls.
Legend:
COLO 320 = test: Inhibition of colony formation in human COLO 320 cells at 500 to 1000 nM by crystal violet staining analysis; assay type: functional, cell-based; conditions: dose 500-1000 nM
How it was run: (§1)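 Exponentially growing cells (1-2x10^3) plated in six-well plates; after 48 h treated with indicated concentrations for 3–5 days, then methanol-fixed and crystal violet stained. Cell lines maintained at 37 °C, 5% CO2 in serum-supplemented medium, STR-validated, mycoplasma-tested, <15 passages.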

DLD-1 = test: Inhibition of colony formation in human DLD-1 cells at 500 to 1000 nM by crystal violet staining analysis; assay type: functional, cell-based; conditions: dose 500-1000 nM; how it was run: as §1
HCT-116 [1] = test: Inhibition of colony formation in human HCT116 p53+/+ cells at 500 to 1000 nM by crystal violet staining analysis; assay type: functional, cell-based; conditions: dose 500-1000 nM; how it was run: as §1
HCT-116 [2] = test: Inhibition of colony formation in human HCT116 p53-/- cells at 500 to 1000 nM by crystal violet staining analysis; assay type: functional, cell-based; conditions: dose 500-1000 nM; how it was run: as §1
HT-29 = test: Inhibition of colony formation in human HT-29 cells at 500 to 1000 nM by crystal violet staining analysis; assay type: functional, cell-based; conditions: dose 500-1000 nM; how it was run: as §1
LS174T = test: Inhibition of colony formation in human LS174T cells at 500 to 1000 nM by crystal violet staining analysis; assay type: functional, cell-based; conditions: dose 500-1000 nM; how it was run: as §1
SW480 = test: Inhibition of colony formation in human SW480 cells at 500 to 1000 nM by crystal violet staining analysis; assay type: functional, cell-based; conditions: dose 500-1000 nM; how it was run: as §1
[3] = target: Bromodomain-containing protein 4 (Homo sapiens) (UniProt O60885); conditions: SW480, dose 500-1000 nM, time 24.0 hrs
[4] = target: Bromodomain-containing protein 4 (Homo sapiens) (UniProt O60885); conditions: LS174T, dose 500-1000 nM, time 24.0 hrs
[5] = target: Bromodomain-containing protein 4 (Homo sapiens) (UniProt O60885); conditions: HT-29, dose 500-1000 nM, time 24.0 hrs
[6] = target: Bromodomain-containing protein 4 (Homo sapiens) (UniProt O60885); conditions: HCT-116, dose 500-1000 nM, time 24.0 hrs
[7] = target: Bromodomain-containing protein 4 (Homo sapiens) (UniProt O60885); conditions: HCT-116, dose 500-1000 nM, time 24.0 hrs; remark: listed apart in the source
[8] = target: Bromodomain-containing protein 4 (Homo sapiens) (UniProt O60885); conditions: DLD-1, dose 500-1000 nM, time 24.0 hrs
[9] = target: Bromodomain-containing protein 4 (Homo sapiens) (UniProt O60885); conditions: COLO 320, dose 500-1000 nM, time 24.0 hrs
[10] = target: Bromodomain-containing protein 4 (Homo sapiens) (UniProt O60885); conditions: LS174T, dose 500-1000 nM, time 24.0 hrs; remark: listed apart in the source
[11] = target: Bromodomain-containing protein 4 (Homo sapiens) (UniProt O60885); conditions: LS174T, dose 500-1000 nM, time 24.0 hrs; remark: listed apart in the source

Measured: inhibition

Cc1sc2c(c1C)C(c1ccc(Cl)cc1)=N[C@@H](CC(=O)OC(C)(C)C)c1nnc(C)n1-2
active: all assays above
